Rows were chosen to be rich in hits. Some 2.4% of all compounds tested hit in one or more screens of this group.
rRNA inh HTS – inhibitors of bacterial rRNA selective over humanized ribosomes; E. coli WT GFP vs humanized-ribosome RFP mutants, fluorescence, 24 h; active compounds read low; DMSO median 0, no signal -100; GFP signal change (wild-type ribosome), % (concentration not given with the values); 350,000 tested, 1.6% active;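 active means significant combined selectivity score with lowered wild-type GFP, culture density cut under 30%, mutant RFP and density less affected; inactive means any of these conditions unmet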
S100A4 inh HTS – inhibitors of human S100A4 binding to myosin IIA peptide; S100A4/TAMRA-MyoIIA peptide fluorescence polarization; inhibition, % at 10.7 µM; 360,000 tested, 0.14% active; AID 652163;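 active means mean inhibition of at least 70% across replicates, with every replicate also reaching that level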
Target sequence (P26447 whole entry, looked up): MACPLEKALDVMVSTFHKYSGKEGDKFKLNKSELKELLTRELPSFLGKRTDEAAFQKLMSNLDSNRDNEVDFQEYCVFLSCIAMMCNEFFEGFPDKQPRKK
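Test system – S100A4 monomer (human) · Compound – single-point compound testing · Schedule – 5 min incubation before reading · Probe or stimulus – TAMRA-labelled myosin IIA heavy-chain peptide probe, 5 nM · Benchmarks – neutral control DMSO, positive control TFP · Medium – Calcium-containing HEPES buffer, pH 7.2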
PGC1a acetyl inh – modulators of PGC1a acetylation. U2OS PGC1a acetylation, AlphaScreen anti-acetyl-lysine; with virally co-expressed GCN5 acetyltransferase. inhibition, % at 15.6 µM. 350,000 tested, 0.17% active. AID 651687;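 active means every replicate shows inhibition of at least 40%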;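 further: 0% = neutral control wells and 100% = positive control wells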
ARNT TACC3 PPI – disruptors of human ARNT/TACC3 interaction; AID 623870; AlphaScreen His-ARNT PAS-B/GST-TACC3 binding, luminescence; TACC3 fragment carries E629A point mutation; inhibition, % at 9.99 µM; Q9Y6A5; 390,000 tested, 0.66% active;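 active means mean inhibition of replicates at least 50% and at least half of replicates each reaching 50%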;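 further: 0% = complete ARNT plus TACC3 wells and 100% = ARNT alone without TACC3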
Casp6 inh – inhibitors of human caspase-6. P55212. purified caspase-6, Z-VEID-R110 cleavage fluorescence. inhibition, % at 12.5 µM. 350,000 tested, 0.53% active. AID 686996;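 active means mean inhibition across replicates at least about 35%, with every replicate also reaching that limit, limit read from the data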;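 further: 0% = median of neutral control wells and 100% = no fluorescence left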
Target sequence (P55212 24-179 limits assumed): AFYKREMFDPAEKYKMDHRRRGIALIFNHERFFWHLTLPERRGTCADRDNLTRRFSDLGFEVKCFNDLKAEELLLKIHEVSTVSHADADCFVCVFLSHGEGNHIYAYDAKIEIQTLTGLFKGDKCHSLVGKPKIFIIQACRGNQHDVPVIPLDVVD
Target sequence (P55212 194-293 limits assumed): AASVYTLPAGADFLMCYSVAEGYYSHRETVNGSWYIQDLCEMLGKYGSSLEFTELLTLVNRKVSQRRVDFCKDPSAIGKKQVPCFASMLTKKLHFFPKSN
ERAP1 HTS inh – ERAP1 (human) enzyme inhibition; Q9NZ08; recombinant ERAP1, Leu-AMC fluorescence, 60 min; inhibition, % at 10.7 µM; 340,000 tested, 0.15% active; AID 652197;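 active means mean replicate inhibition of at least 30%, or all replicates individually reaching that 30% level; inactive means mean below 30% and not every replicate reaching it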;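 further: 0% = neutral control wells and 100% = L-leucinethiol positive control wells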
Starred values were filed as active, the others as inactive; · = no result shown.

SMILES	rRNA inh HTS	S100A4 inh HTS	PGC1a acetyl inh	ARNT TACC3 PPI	Casp6 inh	ERAP1 HTS inh
O=C(CN1CCN(Cc2ccccc2)CC1)N/N=C/C=C/c1ccccc1[N+](=O)[O-]	14	1	·	17	1	1
O=C(O)c1csc(N/N=C/c2ccc(Br)cc2)n1	-28*	0	-5	1	17	0
Cc1c(Cl)cccc1NC(=S)N1CCN(C(=O)c2ccco2)CC1	-28*	8	·	-1	-3	2
COc1ccc2c3c([nH]c2c1)[C@H](CO)N(CC1CC1)CC31CN(C(=O)c2cccc(F)c2)C1	-6	·	0	·	·	·
COc1ccc(CN(C)C[C@H]2Oc3ccc(NC(=O)C4CCCCC4)cc3CC(=O)N([C@@H](C)CO)C[C@@H]2C)cc1	-3	10	2	7	-4	0
CCc1ccc(/C=N/NC(=O)c2cc(-c3cccc([N+](=O)[O-])c3)n[nH]2)cc1	-19*	0	-2	-3	-2	0
Cc1cc(C)c(NC(=O)c2ccc(S(=O)(=O)N(C)C)cc2)c(C)n1	19	-4	50*	-29	2	1
COC(=O)c1sc(=S)n(Cc2ccccc2)c1C	-24*	-3	5	-15	0	-2
COc1ccccc1/C=N/NC(=O)CC(=O)NCc1cccnc1	·	·	·	2	·	·
Cc1oc(-c2ccccc2Cl)nc1CSCC(=O)NC1CC1	·	·	-16	-17	·	·
O=C(NNC(=O)c1ccccc1OCc1ccc(F)cc1)c1ccccc1O	·	3	22	0	-1	-3
C[C@@H]1CN([C@@H](C)CO)C(=O)c2cc(-c3cccnc3)cnc2O[C@H]1CN(C)C(=O)c1ccccc1F	0	-28	-1	-6	-2	2
COc1ccc(NC(=O)Nc2cccc3c2O[C@@H](CN(C)S(C)(=O)=O)[C@@H](C)CN([C@@H](C)CO)C3=O)cc1	1	5	3	1	2	1
CC1CCN(c2nc(-c3cccnc3)nc3scc(-c4ccccc4)c23)CC1	8	6	·	1	-1	12
CCn1cc(CNC(=S)Nc2cccc3ccccc23)cn1	-17	-4	·	-5	53*	2
Nc1nc(Nc2cccc(F)c2)nc(N2CCOCC2)c1[N+](=O)[O-]	-29*	-5	-10	3	2	5
CCCN(CC(=O)Nc1ccccc1C)C(=O)c1cccc(S(=O)(=O)N2CCc3ccccc3C2)c1	-21*	11	6	2	-1	0
COc1ccc(S(=O)(=O)N(C)C[C@@H]2Oc3c(NC(=O)NC4CCCCC4)cccc3C(=O)N([C@@H](C)CO)C[C@@H]2C)cc1	-6	-2	4	-2	0	-2
COc1ccc(CCC2(C)NC(=O)N(C(C)C(=O)N3c4ccccc4CC3C)C2=O)cc1 (stereo not drawn)	-18*	-2	·	-2	4	-5
CSc1nc(N2CCOCC2)c2c(c1C#N)CC(C)(C)OC2	·	·	-21	-12	·	·
Fc1ccc2c(c1)/C(=N/Nc1ccccn1)CCS2	-22*	-4	6	-3	-5	1
O=C(NCc1ccccn1)c1n[nH]c(=O)c2ccccc12	9	-1	10	7	-1	·
O=C(CN1CCN(C(c2ccccc2)c2ccccc2)CC1)N1CCN(c2ccccc2)CC1	-38*	-8	9	11	0	-4
NS(=O)(=O)c1ccc(CCNC(=O)C(=O)c2c[nH]c3ccccc23)cc1	-22*	-2	·	-9	1	0
Cc1cc(C(=O)Nc2cccc3c2O[C@H](CN(C)S(=O)(=O)c2ccc(Cl)cc2)[C@H](C)CN([C@H](C)CO)C3=O)n(C)n1	-22*	-20	0	7	0	-1
SMILES	rRNA inh HTS	S100A4 inh HTS	PGC1a acetyl inh	ARNT TACC3 PPI	Casp6 inh	ERAP1 HTS inh
C[C@@H]1CN([C@@H](C)CO)C(=O)c2cc(NC(=O)CCC(F)(F)F)ccc2O[C@@H](C)CCCCO[C@@H]1CN(C)C(=O)c1ccccc1	-2	9	5	-4	0	-1
Cc1ccc(S(=O)(=O)Nc2ccc3c(c2)C(=O)N([C@H](C)CO)C[C@@H](C)[C@@H](CN(C)S(=O)(=O)c2ccc(C)cc2)OCCCC[C@@H](C)O3)cc1	4	103*	-28	3	-8	-8
COC(=O)C[C@H]1C[C@@H]2c3cc(N(C)C)ccc3O[C@@H]2[C@@H](CO)O1	6	13	5	45*	-3	-1
Cc1noc(C)c1NC(=O)N(C)C[C@H]1OCCCC[C@@H](C)Oc2ccc(NS(=O)(=O)c3cn(C)cn3)cc2C(=O)N([C@H](C)CO)C[C@H]1C	0	·	8	-1	·	·
CN1C(=O)C(CC(=O)NCCc2ccccc2)N(NC(=O)c2cccc(F)c2)C1=S (stereo not drawn)	-16*	3	·	·	6	0
O=C(c1ccc(Oc2cc(Cl)cc(Cl)c2)o1)N1CCCCC1	-49*	-1	·	9	-1	-1
CNC[C@@H]1Oc2cc(C#Cc3ccccn3)ccc2S(=O)(=O)N([C@H](C)CO)C[C@H]1C	-2	21	1	46*	-2	0
Cc1noc(C)c1S(=O)(=O)Nc1ccc2c(c1)CC(=O)N([C@@H](C)CO)C[C@H](C)[C@@H](CN(C)S(=O)(=O)c1cccs1)O2	-3	10	2	2	7	2
O=C1C=CC2=C3c4cc(O)c(O)cc4CC3(O)COC2=C1O (stereo not drawn)	·	-12	3	27	85*	6
CN(C)C(=O)c1ccc(-c2ccc3c(c2)[C@@H]2[C@@H](CCN2C(=O)c2ccc4c(c2)OCO4)[C@@H](CO)N3)cc1	-5	·	8	6	·	·
COC(=O)c1cc(NC(=O)CSc2nnc(N)s2)ccc1Cl	-22*	-7	13	5	0	-1
Cc1n[nH]c(=O)nc1N/N=C/c1ccc(O)c([N+](=O)[O-])c1	9	-2	-1	2	-1	9
COc1ccccc1OCCn1cc(C=O)c2ccccc21	-2	4	·	-6	-2	4
Cc1[nH]c2ccccc2c1/C=N/NC(=S)NC(C)C	-47*	-3	5	14	-7	1
Cc1ccc(C(=O)Nc2ccc(O)cc2C(=O)O)cc1C	-25*	3	2	9	7	3
NS(=O)(=O)c1ccc(CCNC(=O)COC(=O)Cc2ccc([N+](=O)[O-])cc2)cc1	1	-1	9	-4	0	-1
CC1CCc2cc(F)cc3c(=O)c(C(=O)O)cn1c23 (stereo not drawn)	·	-4	·	-2	·	38*
COc1ccc(NC(=O)N(C)C[C@@H]2OCCCC[C@@H](C)Oc3ccc(NS(=O)(=O)c4ccc(OC)cc4)cc3C(=O)N([C@@H](C)CO)C[C@H]2C)cc1	-2	·	-1	24*	·	·
Cc1cccc2c1NC(=O)C2=Nc1ccc(Cl)cc1	-19*	5	6	5	-2	0
CC(Nc1cccc2ccccc12)C(=O)N/N=C/c1ccccn1 (stereo not drawn)	·	·	3	67*	·	·

Assay outcomes as filed in PubChem.
